How the values were obtained:
KNS-42 [1] = assay: Cytotoxicity against human KNS-42 cells assessed as reduction in cell viability incubated for 72 hrs by PrestoBlue reagent based cell viability assay; format: functional; conditions: KNS-42, 72 h
How it was run: (§1)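 Viability screen run in triplicate. IC50 is the compound dose giving 50% inhibition of cell viability, taken as cytotoxicity.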

KNS-42 [2] = assay: Antiproliferative activity against human KNS-42 cells assessed as cell growth inhibition incubated for 72 hrs by MTT assay; format: functional, cell-based; conditions: KNS-42, 72 h
How it was run: (§2)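 Proliferation screen run in triplicate. IC50 is the compound dose giving 50% inhibition of cell proliferation.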

[3] = Cytotoxicity against human BT-12 cells assessed as reduction in cell viability incubated for 72 hrs by PrestoBlue reagent based cell viability assay; format: functional; conditions: BT-12, 72 h; how it was run: as §1
[4] = Antiproliferative activity against human BT-12 cells assessed as cell growth inhibition incubated for 72 hrs by MTT assay; format: functional, cell-based; conditions: BT-12, 72 h; how it was run: as §2
[5] = Cytotoxicity against human BT-16 cells assessed as reduction in cell viability incubated for 72 hrs by PrestoBlue reagent based cell viability assay; format: functional; conditions: BT-16, 72 h; how it was run: as §1
[6] = Antiproliferative activity against human BT-16 cells assessed as cell growth inhibition incubated for 72 hrs by MTT assay; format: functional, cell-based; conditions: BT-16, 72 h; how it was run: as §2
Daoy [7] = assay: Cytotoxicity against human Daoy cells assessed as reduction in cell viability incubated for 72 hrs by PrestoBlue reagent based cell viability assay; format: functional; how it was run: as §1
Daoy [8] = assay: Antiproliferative activity against human Daoy cells assessed as cell growth inhibition incubated for 72 hrs by MTT assay; format: functional, cell-based; how it was run: as §2
[9] = Cytotoxicity against human HFF-1 cells assessed as reduction in cell viability incubated for 72 hrs by PrestoBlue reagent based cell viability assay; format: toxicity; how it was run: as §1
[10] = Antiproliferative activity against human HFF-1 cells assessed as cell growth inhibition incubated for 72 hrs by MTT assay; format: toxicity, cell-based; how it was run: as §2
[11] = Octanol-water partition coefficient, logP of the compound; format: physicochemical
Cannabinoid receptor 1 [12] = biological target: T1, Cannabinoid receptor 1 (Homo sapiens, UniProt P21554); assay: Agonist activity at human CB1R expressed in mouse AtT20 cells at 10 uM by FLIPR membrane potential assay; format: functional, cell-based
How it was run: (§3)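 Agonist mode: AtT-20 cells stably transfected with human CB1R or human CB2R; membrane potential responses recorded.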

Cannabinoid receptor 2 [13] = biological target: T2, Cannabinoid receptor 2 (Homo sapiens, UniProt P34972); assay: Agonist activity at human CB2R expressed in mouse AtT20 cells at 10 uM by FLIPR membrane potential assay; format: functional, cell-based; how it was run: as §3
Cannabinoid receptor 1 [14] = biological target: T1, Cannabinoid receptor 1; assay: Antagonist activity at human CB1R expressed in mouse AtT20 cells at 10 uM by FLIPR membrane potential assay; format: functional, cell-based
How it was run: (§4)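 AtT-20 cells stably carrying human CB1R or human CB2R were pre-incubated with compound or vehicle for 60 minutes. 500 nM CP 55940 was then added and membrane potential responses were recorded. IC50 is for inhibition of the agonist response.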

Cannabinoid receptor 2 [15] = biological target: T2, Cannabinoid receptor 2; assay: Antagonist activity at human CB2R expressed in mouse AtT20 cells at 10 uM by FLIPR membrane potential assay; format: functional, cell-based; how it was run: as §4
Cannabinoid receptor 2 [16] = biological target: T2, Cannabinoid receptor 2; assay: Antagonist activity at human CB2R expressed in mouse AtT20 cells by FLIPR membrane potential assay; format: functional, cell-based
How it was run: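 AtT-20 cells stably transfected with human CB2R; membrane potential response read out. Antagonist mode: cells pre-incubated with vehicle or compound for 60 min, then challenged with 500 nM CP 55940. IC50 derived from inhibition of the agonist response. Not active defined as <50% inhibition at 10 μM.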

T1 sequence (P21554 whole entry): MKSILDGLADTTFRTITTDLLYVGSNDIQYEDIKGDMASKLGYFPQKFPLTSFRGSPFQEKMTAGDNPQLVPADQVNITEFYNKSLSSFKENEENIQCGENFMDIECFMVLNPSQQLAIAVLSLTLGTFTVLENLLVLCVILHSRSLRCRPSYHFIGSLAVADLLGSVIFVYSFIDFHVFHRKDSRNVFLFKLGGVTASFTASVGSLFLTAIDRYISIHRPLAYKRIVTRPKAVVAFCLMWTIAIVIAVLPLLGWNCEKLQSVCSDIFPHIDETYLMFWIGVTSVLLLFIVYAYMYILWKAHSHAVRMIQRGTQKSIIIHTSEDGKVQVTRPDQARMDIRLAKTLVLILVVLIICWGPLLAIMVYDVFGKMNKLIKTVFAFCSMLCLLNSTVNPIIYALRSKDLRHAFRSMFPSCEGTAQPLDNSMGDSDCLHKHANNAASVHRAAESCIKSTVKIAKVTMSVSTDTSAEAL
T2 sequence (P34972 whole entry): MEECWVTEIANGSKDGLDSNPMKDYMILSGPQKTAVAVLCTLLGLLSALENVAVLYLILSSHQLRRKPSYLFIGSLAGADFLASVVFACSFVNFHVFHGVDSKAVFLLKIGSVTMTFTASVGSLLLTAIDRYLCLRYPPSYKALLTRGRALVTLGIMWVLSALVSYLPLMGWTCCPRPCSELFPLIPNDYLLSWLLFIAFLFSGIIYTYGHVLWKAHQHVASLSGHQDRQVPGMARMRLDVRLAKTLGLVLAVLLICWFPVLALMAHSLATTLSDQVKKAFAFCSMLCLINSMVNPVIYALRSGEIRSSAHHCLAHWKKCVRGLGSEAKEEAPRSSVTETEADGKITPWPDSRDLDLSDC

Work on `O=C(NCc1ccccc1)c1cc2c(F)cc(F)cc2[nH]1` yielded an IC50 (KNS-42 [1]) of 8.25 µM, an IC50 (KNS-42 [2]) of 9.85 µM and an IC50 [3] of 0.89 µM. For the same compound, the IC50 [4] was 7.44 µM, the IC50 [5] was 1.81 µM and the IC50 [6] was 6.06 µM. It also gave an IC50 (Daoy [7]) greater than 10 µM, an IC50 (Daoy [8]) greater than 10 µM and an IC50 at 72 h [9] of 119 µM. The IC50 at 72 h [10] was 65 µM, the logP [11] was 3.17 and the Activity (Cannabinoid receptor 1 [12]) was less than 50%. It also gave an Activity (Cannabinoid receptor 2 [13]) of less than 50%, an inhibition (Cannabinoid receptor 1 [14]) of less than 50% and an inhibition (Cannabinoid receptor 2 [15]) of less than 50%.

With `O=C(NC12CC3CC(CC(C3)C1)C2)c1c[nH]c2c(Cl)ccc(Cl)c2c1=O` the IC50 (KNS-42 [1]) was 9.06 µM, the IC50 (KNS-42 [2]) was 2.92 µM and the IC50 [3] was 5.15 µM. For the same compound, the IC50 [4] was 3.59 µM, the IC50 [5] was 1.96 µM and the IC50 [6] was 4.88 µM. For the same compound, the IC50 (Daoy [7]) was 1.54 µM, the IC50 (Daoy [8]) was 4.71 µM and the IC50 at 72 h [9] was 7.04 µM. It also gave an IC50 at 72 h [10] of 3.85 µM, an IC50 (Cannabinoid receptor 2 [16]) of 1.28 µM and an Activity (Cannabinoid receptor 1 [12]) of less than 50%. It also gave an Activity (Cannabinoid receptor 2 [13]) of less than 50% and an inhibition (Cannabinoid receptor 1 [14]) of less than 50%.

Compound `O=C(NCc1ccc(F)cc1)c1cc2c(F)cc(F)cc2[nH]1` has an IC50 (KNS-42 [1]) of 3.41 µM, an IC50 (KNS-42 [2]) of 4.34 µM and an IC50 [3] of 9.23 µM. It also gave an IC50 [4] of 8.87 µM, an IC50 [5] of 5.5 µM and an IC50 [6] of 9.79 µM. The IC50 (Daoy [7]) was 4.1 µM, the IC50 (Daoy [8]) was greater than 10 µM and the IC50 at 72 h [9] was 281 µM. For the same compound, the IC50 at 72 h [10] was 40 µM, the logP [11] was 3.23 and the Activity (Cannabinoid receptor 1 [12]) was less than 50%. It also gave an Activity (Cannabinoid receptor 2 [13]) of less than 50%, an inhibition (Cannabinoid receptor 1 [14]) of less than 50% and an inhibition (Cannabinoid receptor 2 [15]) of less than 50%.

For `Cc1c(C(=O)c2cccc3ccccc23)c2cccc3c2n1[C@@H](CN1CCOCC1)CO3`, the IC50 (KNS-42 [1]) was 8.02 µM, the IC50 (KNS-42 [2]) was 8.07 µM and the IC50 [3] was 8.6 µM. For the same compound, the IC50 [4] was 9.32 µM, the IC50 [5] was 4.74 µM and the IC50 [6] was 4.57 µM. For the same compound, the IC50 (Daoy [7]) was greater than 10 µM, the IC50 (Daoy [8]) was 6.09 µM and the IC50 at 72 h [9] was 0.023 µM. The IC50 at 72 h [10] was 1.82 µM and the logP [11] was 4.13.

`O=C(NCc1ccc2c(c1)OCO2)c1cc2c(F)cc(F)cc2[nH]1` gave an IC50 (KNS-42 [1]) greater than 10 µM and an IC50 (KNS-42 [2]) greater than 10 µM.

Work on `O=C(NC12CC3CC(CC(C3)C1)C2)c1cc(=O)c2c(Cl)cc(Cl)cc2[nH]1` yielded an IC50 (KNS-42 [1]) greater than 10 µM and an IC50 (KNS-42 [2]) greater than 10 µM.

Compound `O=C(CC12CC3CC(CC(C3)C1)C2)Nc1nc2ccccc2[nH]1` has an IC50 (KNS-42 [1]) greater than 10 µM and an IC50 (KNS-42 [2]) of 6.46 µM.

In the case of `O=C(NC12CC3CC(CC(C3)C1)C2)c1cc(=O)c2c(Cl)ccc(Cl)c2[nH]1`, the IC50 (KNS-42 [1]) is reported as greater than 10 µM and the IC50 (KNS-42 [2]) is reported as greater than 10 µM.

In the case of `O=C(CNC(=O)c1cc2c(F)cc(F)cc2[nH]1)NC12CC3CC(CC(C3)C1)C2`, the IC50 (KNS-42 [1]) is reported as greater than 10 µM and the IC50 (KNS-42 [2]) is reported as greater than 10 µM.

Compound `O=C(NC12CC3CC(CC(C3)C1)C2)c1ccc(NC(=O)c2cc3c(F)cc(F)cc3[nH]2)cc1` has an IC50 (KNS-42 [1]) greater than 10 µM and an IC50 (KNS-42 [2]) greater than 10 µM.

For `O=C(NC12CC3CC(CC(C3)C1)C2)c1cc(=O)c2ccc(Br)cc2[nH]1`, the IC50 (KNS-42 [1]) was greater than 10 µM and the IC50 (KNS-42 [2]) was greater than 10 µM.

Work on `O=C(NC12CC3CC(CC(C3)C1)C2)c1cc2ccccc2[nH]1` yielded an IC50 (KNS-42 [1]) of 0.33 µM and an IC50 (KNS-42 [2]) greater than 10 µM.

`O=C(NC12CC3CC(CC(C3)C1)C2)c1c[nH]c2c(Cl)c(Cl)ccc2c1=O` gave an IC50 (KNS-42 [1]) greater than 10 µM and an IC50 (KNS-42 [2]) of 8.05 µM.

In the case of `O=C(Cc1ccc(NC(=O)c2cc3c(F)cc(F)cc3[nH]2)cc1)NC12CC3CC(CC(C3)C1)C2`, the IC50 (KNS-42 [1]) is reported as greater than 10 µM and the IC50 (KNS-42 [2]) is reported as 4.9 µM.

— ChEMBL document CHEMBL5107937, “Synthesis and antitumour evaluation of indole-2-carboxamides against paediatric brain cancer cells” (RSC Med Chem, 2021)
